Bioassay records as filed in PubChem BioAssay.
sEH act: soluble epoxide hydrolase (human) activation. P34913. purified human sEH enzymatic activity, activator screen. activation, % at 2 µM. 91,000 compounds, 0.04% hits. AID 717; in the data active = activation above about 37%
Target sequence (P34913 whole entry, looked up): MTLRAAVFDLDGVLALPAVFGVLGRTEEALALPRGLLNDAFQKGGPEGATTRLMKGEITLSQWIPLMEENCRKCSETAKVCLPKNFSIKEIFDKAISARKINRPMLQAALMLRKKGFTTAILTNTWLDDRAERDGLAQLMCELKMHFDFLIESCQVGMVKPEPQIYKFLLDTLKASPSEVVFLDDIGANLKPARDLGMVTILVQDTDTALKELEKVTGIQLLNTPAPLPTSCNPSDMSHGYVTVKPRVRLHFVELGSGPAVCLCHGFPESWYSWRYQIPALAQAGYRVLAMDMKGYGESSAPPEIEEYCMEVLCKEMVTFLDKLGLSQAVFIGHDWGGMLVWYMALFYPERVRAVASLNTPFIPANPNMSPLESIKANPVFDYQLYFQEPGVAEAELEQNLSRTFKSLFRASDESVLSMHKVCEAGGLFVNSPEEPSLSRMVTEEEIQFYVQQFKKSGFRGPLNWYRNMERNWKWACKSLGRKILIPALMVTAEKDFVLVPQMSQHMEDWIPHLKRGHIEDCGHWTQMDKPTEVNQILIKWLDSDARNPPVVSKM
Measles CPE: protection of cells from measles virus; protection (pct of control), % at 4 µM; AID 841; Measles virus-infected cells, CPE protection, absorbance; 140,000 compounds, 1.5% hits; in the data active = protection mostly above about 24%, no sharp cut-off; inactive = mostly below about 26%
sEH inh: inhibitors of human soluble epoxide hydrolase; P34913; recombinant human sEH enzymatic activity assay; AID 707; inhibition, % at 2 µM; 91,000 compounds, 0.34% hits; in the data active = inhibition above about 80%
Yeast growth inh: reduces growth of yeast BB579 in restrictive medium; S. cerevisiae BB579 growth, OD615, 48 h; 140,000 compounds, 0.51% hits; inhibition, % at 10 µM;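 active = inhibition above a set limit, 3 SD over the mean compound inhibition, cut at about 44% in these data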
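Detection: OD615 turbidity measurement; Material: Saccharomyces cerevisiae DeaD strain BB579, replicative lifespan model yeast; Timing: 48 h exposure, 30 °C; Doses: single 10 µM dose; Medium: CSMM-D restrictive synthetic medium containing dextrose (glucose); Controls: amphotericin B at 10 µg/mL as positive control.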
SDO1 yeast rescue: restores growth of sdo1-depleted yeast. S. cerevisiae sdo1-depleted JHY4D growth rescue, OD600 30 h; hits give high values; pdr5 snq2 efflux-pump mutant strain. z-score at 10 µM. 140,000 compounds, 0.21% hits;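 active = z-score above 3 at both the 24 hr and the 30 hr optical density reads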
Yeast life ext: extends the lifespan of yeast. S. cerevisiae growth with nicotinamide, OD615; deaD strain in restrictive glucose medium. inhibition of the nicotinamide effect, % at 10 µM. 130,000 compounds, 0.68% hits. AID 775;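 active = inhibition above a set limit, placed 3 SD over the median of all compounds, cut at about 26% in these data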
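Assay system: DeaD-strain S. cerevisiae. Medium: CSMM-D glucose medium, restrictive. Reagent: nicotinamide, 1.5 mM, co-present with compound. Compound: 10 µM single point, 0.25% DMSO. Schedule: culture preincubation 4 h, compound exposure 48 h, both 30 °C. Detection: absorbance at 615 nm.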
A number is an active result; . = inactive; / = no result given. A selection: hits, their analogues and other compounds. The true share with any hit is near 3%.

SMILES	sEH act	Measles CPE	sEH inh	Yeast growth inh	SDO1 yeast rescue	Yeast life ext
Cc1ccc(S(=O)(=O)N2CCOCC2)cc1NC(=O)COc1ncnc2ccccc12	/	.	/	.	.	.
CCOC(=O)c1c(NC(=O)CSc2nncs2)sc(C)c1-c1ccccc1	/	.	/	.	.	.
O=c1cc(-c2ccccc2)n(S(=O)(=O)c2ccc3ccccc3c2)o1	.	/	.	/	/	/
Cc1ccc(NC(=O)/C(=C/c2cccc(Br)c2)NC(=O)c2ccco2)cc1	/	.	/	.	.	.
CCOc1ccc(S(=O)(=O)N/N=C2/CC(c3ccccc3)Oc3ccccc32)cc1 (stereo not drawn)	.	.	.	.	.	.
COc1ccc(C(=O)CSc2ncn[nH]2)cc1OC	.	47.9	.	.	.	.
Cc1nnc(N2C(=O)c3cccc4cccc(c34)C2=O)s1	.	.	.	.	.	.
COc1cc(OC)cc(-c2nnc(SCC(=O)N3CCCCC3)o2)c1	/	.	/	.	.	.
CC(C)OCC(O)Cn1c(N2CCCC2)nc2c1c(=O)[nH]c(=O)n2C (stereo not drawn)	.	.	.	.	.	.
CCOc1ccc(-c2[nH]ncc2Oc2cccc(OC)c2)c(O)c1	.	.	.	86	.	.
O=C(Nc1ccc2c(c1)OCO2)C1CCCN1C(=O)OCc1ccccc1 (stereo not drawn)	/	.	/	.	.	.
COC(=O)c1cnn(-c2cc(Oc3cccc(C)c3)ncn2)c1N	.	.	.	.	.	.
CCNC(=S)N/N=C/c1cn(Cc2ccc(F)cc2)c2ccccc12	/	29	/	.	.	.
O=c1c(Cl)c(Cl)cnn1-c1ccccc1	/	.	/	.	.	40
O=C1/C(=C/c2cccnc2)CCC/C1=C\c1cccnc1	/	.	/	.	.	74.0
CCn1c(SCc2ccccc2)nnc1-c1cccs1	.	.	.	.	.	.
Cc1cc(S(=O)(=O)NCC(c2ccccc2)c2ccccc2)ccc1-n1cnnn1	.	23	.	.	.	.
COC(=O)c1cc(NC(=O)Cc2ccccc2[N+](=O)[O-])cc(C(=O)OC)c1	.	.	.	.	.	.
CCCC1COC(Cn2cncn2)(c2ccc(C)cc2)O1 (stereo not drawn)	.	.	.	94	.	.
CCOC(=O)C(=O)NNc1ccccc1C	/	.	/	.	.	.
C/C(=N\Nc1nc2c(s1)CCCC2)c1ccccc1	.	.	.	63	.	.
CCCC[n+]1c(-c2ccc(Cl)cc2Cl)csc1Nc1ccccc1	/	.	/	.	.	32
Cc1ccc(C(=O)c2c[nH]c3c(F)cc(F)cc3c2=O)cc1	/	.	/	.	.	.
c1ccc(-c2ccc(OCCCn3cncn3)cc2)cc1	.	.	.	80	.	.
O=C1c2ccccc2N2C(=O)c3ccccc3C2N1O (stereo not drawn)	.	.	.	.	.	38.5
SMILES	sEH act	Measles CPE	sEH inh	Yeast growth inh	SDO1 yeast rescue	Yeast life ext
S=C(NCCC(c1ccccc1)c1ccccc1)Nc1ccc(Cl)cc1	.	48	.	.	.	.
COC(=O)c1ccc(C(=O)OC)c(NC(=O)CSc2cccc[n+]2[O-])c1	.	.	.	99	.	.
O=C(Nc1ccc(Cl)c([N+](=O)[O-])c1)C(Sc1ccccc1)c1ccccc1 (stereo not drawn)	/	.	/	.	.	.
O=C(O)CSc1nnc(Cn2nnc3ccccc32)n1CCc1ccccc1	.	28.3	.	.	.	.
CC(C)c1cc(CN2CCN(CCC#N)CC2)cc(C(C)C)c1O	.	.	.	.	.	.
COc1ccc(C(=O)/C=C/Nc2ccc(C)cn2)cc1OC	.	.	.	52	.	/
COc1cc(NC(=S)NCCC(c2ccccc2)c2ccccc2)c(OC)cc1Cl	/	38	/	.	.	.
NCCn1c(-c2ccccc2)cc(C(=O)O)c1-c1ccccc1F	/	.	/	.	.	.
c1ccc(-c2nnc(CN3CCC4(CC3)OCCO4)o2)cc1	.	.	.	.	.	.
CCc1cc2c(=O)[nH]c(-c3ccccn3)nc2s1	/	.	/	78.3	.	.
COc1ccc(S(=O)(=O)n2oc(=O)cc2-c2ccccc2)cc1OC	.	.	.	57	.	.
COc1cc(C(=O)O/N=C2/C=C(C)C(=O)C=C2C)cc(OC)c1OC	/	.	/	.	.	.
Cn1cccc1C(=O)C(=O)Nc1ccc(Cl)cc1	.	40.8	.	.	.	.
CS(=O)(=O)Nc1cccc(C(=O)CC2(O)C(=O)Nc3ccc(Br)cc32)c1 (stereo not drawn)	.	34.5	.	.	.	.
Cc1cccc(-n2c(SCC(=O)Nc3ncc(Cl)cc3Cl)nc3ccccc32)c1	/	43	/	.	.	.
Brc1ccc(/C=N/Nc2ccccc2)cc1	/	.	/	.	.	.
Cc1ccc(C(C2C(=O)CC(C)(C)CC2=O)C2C(=O)CC(C)(C)CC2=O)s1	.	.	.	.	.	34.2
NC(=O)c1ccc(N=Cc2ccc([N+](=O)[O-])s2)cc1	/	.	/	100.0	.	.
COc1ccc(/C=N/N2CCN(c3ccccc3OC)CC2)cc1OC	.	.	.	.	.	.
O=C(COC(=O)c1ccc(S(=O)(=O)NCc2ccco2)cc1)NC1CCCCCC1	.	.	90.4	.	.	.
c1cc2c(cnc3cscc32)s1	/	34	/	.	.	.
COc1ccc(N(C(=O)CS(=O)CC(=O)Nc2ccc(F)cc2)C(C(=O)NC2CCCCC2)c2cccs2)cc1 (stereo not drawn)	/	.	/	.	.	.
CCOC(=O)c1ccc(N/C=C/C(=O)c2ccc(OC)c(OC)c2)cc1	.	.	.	.	.	.
Cc1ccc(-c2nnc(SCC(=O)N/N=C/c3ccc(C)s3)n2-c2ccccc2)cc1	/	.	/	.	.	.
CCC(=O)Nc1cccc(-c2cnc3ccccc3n2)c1	.	40.5	.	.	.	.
SMILES	sEH act	Measles CPE	sEH inh	Yeast growth inh	SDO1 yeast rescue	Yeast life ext
O=C(O)CC(NC(=O)OCc1ccccc1)c1ccccc1 (stereo not drawn)	.	20	.	.	.	.
O=C(N/N=C/c1ccc2c(c1)OCO2)c1ccccn1	.	92	.	.	.	.
COc1ccc(OC)c(-c2cc(C(=O)N3CCc4ccccc4C3)no2)c1	/	.	/	.	.	44
N/C(=N\OC(=O)COc1ccc2ccccc2c1)c1cccnc1	/	.	/	.	.	.
COc1cccc(C2NC(C)(C(=O)O)C3C(=O)N(C(C)C)C(=O)C23)c1O (stereo not drawn)	.	29.4	.	.	.	.
O=C(NCc1ccco1)C(c1ccccc1)N(CC1CCCO1)C(=O)Cn1nnc2ccccc21 (stereo not drawn)	.	.	.	.	.	.
O=C1c2cccnc2-c2ncccc21	.	46.1	.	.	.	.
CC1=C(C(=O)N2CCOCC2)C(c2ccccc2F)C2=C(CC(C)(C)CC2=O)N1 (stereo not drawn)	/	.	/	.	.	.
COc1cc(/C=N/NC(=O)CCN2CCN(C(c3ccccc3)c3ccccc3)CC2)ccc1O	/	28	/	.	.	.
N#C/C(=C\c1cccnc1)C(=O)NC1CCCCC1	/	.	/	.	.	32
